# *1 amine or outer side, *2 acyl side, *3 side chain or, on linkers, in order; H or OH if unused. Where a SMILES comes first, the peptide text is derived from it. [ ]: non-standard residue; d: D form. The star is where a group is joined. X2 = C[N+](C)(C)c1ccc(C[C@H](N[*:1])C(=O)[*:2])cc1; Phe(4-NH2) = Nc1ccc(C[C@H](N)C(=O)O)cc1; Orn = NCCC[C@H](N)C(=O)O; PhAc = O=C(Cc1ccccc1)*; Piv = CC(C)(C)C(=O)*
# Key:
# Staphylococcus aureus [1] = test: Antibacterial activity against Staphylococcus aureus 7323 after 24 to 96 hrs by well microplate assay; type: functional
# Procedure, shortened: (§1)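 Strains were kept at -70 °C, grown at 30 °C on sheep-blood Columbia agar, and suspended in saline to OD595 0.1, then diluted 10×. Inoculum was added at 2 µL per 100 µL Nutrient Broth with yeast extract (2 g/400 mL). Peptide stocks were 4 g/L in ethanol, diluted to 1000 mg/L in water, then twofold in broth (64–1 mg/L). Plates were held at 30 °C for 24–96 h. MIC was the lowest concentration inhibiting growth.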
# Staphylococcus aureus [2] = test: Antibacterial activity against Staphylococcus aureus 7388 after 24 to 96 hrs by well microplate assay; type: functional; procedure, shortened: as §1
# Enterococcus faecalis = test: Antibacterial activity against Enterococcus faecalis 1131 after 24 to 96 hrs by well microplate assay; type: functional; procedure, shortened: as §1
# Escherichia coli = test: Antibacterial activity against Escherichia coli ATCC 25922 after 24 to 96 hrs by well microplate assay; type: functional; procedure, shortened: as §1
# Pseudomonas aeruginosa [3] = test: Antibacterial activity against Pseudomonas aeruginosa AK1 after 24 to 96 hrs by well microplate assay; type: functional; procedure, shortened: as §1
# Pseudomonas aeruginosa [4] = test: Antibacterial activity against Pseudomonas aeruginosa ATCC 19582 after 24 to 96 hrs by well microplate assay; type: functional; procedure, shortened: as §1
# Streptococcus mitis [5] = test: Antibacterial activity against Streptococcus mitis BMS after 24 to 96 hrs by well microplate assay; type: functional; procedure, shortened: as §1
# Streptococcus mitis [6] = test: Antibacterial activity against Streptococcus mitis ATCC 33399 after 24 to 96 hrs by well microplate assay; type: functional; procedure, shortened: as §1
# [7] = Cytotoxicity against human erythrocytes assessed as hemolysis after 4 hrs by twofold dilution assay; type: cell-based; details: Erythrocyte
# Procedure, shortened: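 Heparinised blood was spun at 1000g and 10 °C, and erythrocytes were washed three times in 0.85% saline and diluted to 1/25 packed volume. Peptide stocks were 1.5 mM in 30% DMSO/0.5 mM saline, sonicated if suspended, and twofold serially diluted in saline in triplicate rows. 1% Triton-X served as the lysis reference. Cells were incubated at 37 °C for 4 h and centrifuged, and the supernatant was read at A405 for % hemolysis.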
# [8] = Cytotoxicity against human erythrocytes assessed as hemolysis at 1.5 mM after 4 hrs by twofold dilution assay; type: cell-based; details: erythrocyte, 1500 µM
# [9] = tested on: coagulase-negative Staphylococcus; test: Antibacterial activity against coagulase-negative Staphylococcus CNS 5277 after 24 to 96 hrs by well microplate assay
# [10] = tested on: coagulase-negative Staphylococcus; test: Antibacterial activity against coagulase-negative Staphylococcus CNS 5115 after 24 to 96 hrs by well microplate assay
# [11] = tested on: coagulase-negative Staphylococcus; test: Antibacterial activity against coagulase-negative Staphylococcus CNS 7368 after 24 to 96 hrs by well microplate assay
# [12] = Cytotoxicity against human erythrocytes assessed as hemolysis at 25 uM after 4 hrs by twofold dilution assay; type: cell-based, Erythrocyte; details: read-out: Activity
# [13] = Cytotoxicity against human erythrocytes assessed as hemolysis at 12 uM after 4 hrs by twofold dilution assay; type: cell-based, Erythrocyte; details: read-out: Activity
# Procedure, shortened: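 Freshly drawn heparinised blood was spun at 1000g and 10 °C. The erythrocytes were washed three times in 0.85% saline and diluted to 1/25 packed cell volume. Peptide stock was 1.5 mM in 30% DMSO/saline, sonicated if needed, and serially twofold diluted in saline across 10 wells, with 1% Triton-X as reference. Plates were held at 37 °C for 4 h, then centrifuged, and hemolysis percentage was read from supernatant A405.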
MIC (Staphylococcus aureus [1]) [µg/mL],MIC (Staphylococcus aureus [2]) [µg/mL],MIC (Enterococcus faecalis) [µg/mL],MIC (Escherichia coli) [µg/mL],MIC (Pseudomonas aeruginosa [3]) [µg/mL],MIC (Pseudomonas aeruginosa [4]) [µg/mL],MIC (Streptococcus mitis [5]) [µg/mL],MIC (Streptococcus mitis [6]) [µg/mL],MIC [9] [µg/mL],MIC [10] [µg/mL],MIC [11] [µg/mL],Structure (SMILES),EC50 [7] [µM],Activity [8],"hemolysis at 4 h, 25 µM [12] [%]","hemolysis at 4 h, 12 µM [13] [%]"
8,16,32,32,> 64,> 64,8,16,8,8,8,CC(C)C[C@@H]1NC(=O)[C@H](CCCN)NC(=O)[C@H](C(C)C)NC(=O)[C@@H]2CCCN2C(=O)[C@H](Cc2ccccc2)NC(=O)[C@H](CC(C)C)NC(=O)[C@H](CCCN)NC(=O)[C@H](C(C)C)NC(=O)[C@@H]2CCCN2C(=O)[C@H](Cc2ccc(NC(=O)Cc3ccccc3)cc2)NC1=O (cyclo(FPV[Orn]L[Phe(4-NH2)](PhAc)PV[Orn]L)),9.35,Non-toxic,–,–
8,8,16,32,64,64,4,4,8,8,8,CC(C)C[C@@H]1NC(=O)[C@H](CCCN)NC(=O)[C@H](C(C)C)NC(=O)[C@@H]2CCCN2C(=O)[C@H](Cc2ccccc2)NC(=O)[C@H](CC(C)C)NC(=O)[C@H](CCCN)NC(=O)[C@H](C(C)C)NC(=O)[C@@H]2CCCN2C(=O)[C@H](Cc2ccc(NC(=O)C(C)(C)C)cc2)NC1=O (cyclo(FPV[Orn]L[Phe(4-NH2)](Piv)PV[Orn]L)),–,–,50,–
64,32,> 64,64,> 64,> 64,8,8,16,16,32,CC(C)C[C@@H]1NC(=O)[C@H](CCCN)NC(=O)[C@H](C(C)C)NC(=O)[C@@H]2CCCN2C(=O)[C@H](Cc2ccccc2)NC(=O)[C@H](CC(C)C)NC(=O)[C@H](CCCN)NC(=O)[C@H](C(C)C)NC(=O)[C@@H]2CCCN2C(=O)[C@H](Cc2ccc([N+](C)(C)C)cc2)NC1=O.[I-] (cyclo(FPV[Orn]L[X2]PV[Orn]L)),134,Non-toxic,–,–

Structure (SMILES),MIC (Staphylococcus aureus [1]) [µg/mL],MIC (Staphylococcus aureus [2]) [µg/mL],MIC (Enterococcus faecalis) [µg/mL],MIC (Escherichia coli) [µg/mL],MIC (Pseudomonas aeruginosa [3]) [µg/mL],MIC (Pseudomonas aeruginosa [4]) [µg/mL],MIC (Streptococcus mitis [5]) [µg/mL],MIC (Streptococcus mitis [6]) [µg/mL],MIC [9] [µg/mL],MIC [10] [µg/mL],MIC [11] [µg/mL],EC50 [7] [µM],Activity [8],"hemolysis at 4 h, 25 µM [12] [%]","hemolysis at 4 h, 12 µM [13] [%]"
CC(C)C[C@@H]1NC(=O)[C@H](CCCN)NC(=O)[C@H](C(C)C)NC(=O)[C@@H]2CCCN2C(=O)[C@@H](Cc2ccccc2)NC(=O)[C@H](CC(C)C)NC(=O)[C@H](CCCN)NC(=O)[C@H](C(C)C)NC(=O)[C@@H]2CCCN2C(=O)[C@@H](Cc2ccccc2)NC1=O [GRAMICIDIN S] (cyclo(L[dF]PV[Orn]L[dF]PV[Orn])),8,8,16,32,64,8,8,4,16,16,8,11.7,–,–,50

# From ChEMBL document CHEMBL1152538, “Synthesis and biological evaluation of asymmetric gramicidin S analogues containing modified D-phenylalanine residues” (Bioorg Med Chem, 2009)
